Experimental data: ChEMBL document CHEMBL4371062, “Synthesis, biological evaluation and molecular docking study of 1,2,3-1H-triazoles having 4H-pyrano[2,3-d]pyrimidine as potential Mycobacterium tuberculosis protein tyrosine phosphatase B inhibitors” (Bioorg Med Chem Lett, 2019)
Values after ≈ are worked out from the molar mass of the structure shown. Active and inactive are the calls of the source. The calls are words filed in the database; no cut-off is given here.

Legend:
[1] = biological target: T1, Phosphotyrosine protein phosphatase (Mycobacterium tuberculosis, UniProt A0A045ISB3); assay: Inhibition of Mycobacterium tuberculosis PTPB using pNPP as substrate preincubated for 15 mins followed by substrate addition and measured after 2 to 6 mins
T1 sequence (A0A045ISB3 whole entry): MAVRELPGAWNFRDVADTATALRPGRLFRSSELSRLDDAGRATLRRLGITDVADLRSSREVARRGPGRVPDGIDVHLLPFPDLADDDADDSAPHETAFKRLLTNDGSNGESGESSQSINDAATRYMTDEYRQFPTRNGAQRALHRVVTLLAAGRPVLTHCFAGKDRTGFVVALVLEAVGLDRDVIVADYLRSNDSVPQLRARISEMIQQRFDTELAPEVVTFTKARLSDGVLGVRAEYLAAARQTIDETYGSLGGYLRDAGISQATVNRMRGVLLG
Outline: (§1)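 Recombinant M. tuberculosis PtpB, cloned, expressed and purified as previously described, assayed with p-nitrophenyl phosphate as substrate. IC50 is the mean of three independent experiments.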

[2] = biological target: T2, Phosphotyrosine protein phosphatase (Mycobacterium tuberculosis) (UniProt A0A045ISB3); assay: Inhibition of Mycobacterium tuberculosis PTPB up to 100 uM using pNPP as substrate preincubated for 15 mins followed by substrate addition and measured after 2 to 6 mins; outline: as §1
T2 sequence (whole entry): T1 sequence (A0A045ISB3 whole entry)

[3] = biological target: T1, Phosphotyrosine protein phosphatase; assay: Competitive inhibition of Mycobacterium tuberculosis PTPB using varying levels of pNPP as substrate preincubated for 15 mins followed by substrate addition and measured after 2 to 6 mins by Lineweaver-burk plot analysis
Outline: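 Substrate pNPP was varied at fixed inhibitor levels of 0, 1, 1.5, 2, 3 and 4 µM, with p-nitrophenol release treated by Michaelis-Menten kinetics. Mechanism was judged from Lineweaver-Burk double-reciprocal plots (1/Vmax y-intercept, KMapp/Vmax slope, −1/KMapp x-intercept). Ki was derived from these plots.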

[4] = biological target: T2, Phosphotyrosine protein phosphatase (Mycobacterium tuberculosis); assay: Ratio of IC50 for inhibition of Mycobacterium tuberculosis PTPB to Ki for competitive inhibition of Mycobacterium tuberculosis PTPB
[5] = test system: Mycobacterium tuberculosis; assay: Antitubercular activity against Mycobacterium tuberculosis H37Rv assessed as reduction in relative light units at 5 ug/ml after 72 hrs by luciferase reporter phage assay relative to control; type: functional
[6] = test system: Mycobacterium tuberculosis; assay: Antitubercular activity against Mycobacterium tuberculosis H37Rv assessed as reduction in relative light units at 25 ug/ml after 72 hrs by luciferase reporter phage assay relative to control; type: functional
[7] = Antioxidant activity assessed as ABTS radical scavenging activity by measuring trolox equivalent antioxidant capacity after 6 mins by UV/Vis spectrophotometric analysis; type: functional
[8] = test system: Plasmodium falciparum; assay: Antimalarial activity against synchronized ring stage of Plasmodium falciparum measured after 48 hrs; type: functional, organism-based
[9] = test system: Mycobacterium tuberculosis; assay: Antitubercular activity against Mycobacterium tuberculosis H37Rv at 100 ug/ml after 28 days by Lowensteine-Jensen method relative to control; type: functional; details: 672 h

SMILES	IC50 [1]	also measured
CCOC(=O)C1=C(C)Oc2nc(C)n(Cc3cn([C@@H]4O[C@H](COC(C)=O)[C@@H](OC(C)=O)[C@H](OC(C)=O)[C@H]4OC(C)=O)nn3)c(=O)c2C1c1ccccc1OC (stereo not given in full)	35 µM	–
CCOC(=O)C1=C(C)Oc2nc(C)n(Cc3cn([C@@H]4O[C@H](COC(C)=O)[C@@H](OC(C)=O)[C@H](OC(C)=O)[C@H]4OC(C)=O)nn3)c(=O)c2C1c1cccc(OC)c1 (stereo not given in full)	28.2 µM	–
CCOC(=O)C1=C(C)Oc2nc(C)n(Cc3cn([C@@H]4O[C@H](COC(C)=O)[C@@H](OC(C)=O)[C@H](OC(C)=O)[C@H]4OC(C)=O)nn3)c(=O)c2C1c1ccc(O)c(OC)c1 (stereo not given in full)	7.51 µM	–
CCOC(=O)C1=C(C)Oc2nc(C)n(Cc3cn([C@@H]4O[C@H](COC(C)=O)[C@@H](OC(C)=O)[C@H](OC(C)=O)[C@H]4OC(C)=O)nn3)c(=O)c2C1c1ccccc1O (stereo not given in full)	29 µM	–
CCOC(=O)C1=C(C)Oc2nc(C)n(Cc3cn([C@@H]4O[C@H](COC(C)=O)[C@@H](OC(C)=O)[C@H](OC(C)=O)[C@H]4OC(C)=O)nn3)c(=O)c2C1c1ccc(Cl)cc1 (stereo not given in full)	35.3 µM	–
CCOC(=O)C1=C(C)Oc2nc(C)n(Cc3cn([C@@H]4O[C@H](COC(C)=O)[C@@H](OC(C)=O)[C@H](OC(C)=O)[C@H]4OC(C)=O)nn3)c(=O)c2C1c1ccc(C(C)C)cc1 (stereo not given in full)	–	inhibition [2]: inactive; Ki [3]: 1.1 µM; Ratio [4]: 1.42
CCOC(=O)C1=C(C)Oc2nc(C)n(Cc3cn([C@@H]4O[C@H](COC(C)=O)[C@@H](OC(C)=O)[C@H](OC(C)=O)[C@H]4OC(C)=O)nn3)c(=O)c2C1c1ccc(Br)cc1 (stereo not given in full)	–	inhibition [2]: inactive; Ki [3]: 1.8 µM; Ratio [4]: 1.23
CCOC(=O)C1=C(C)Oc2nc(C)n(Cc3cn([C@@H]4O[C@H](COC(C)=O)[C@@H](OC(C)=O)[C@H](OC(C)=O)[C@H]4OC(C)=O)nn3)c(=O)c2C1c1ccc(OC)cc1 (stereo not given in full)	29 µM	–
CCOC(=O)C1=C(C)Oc2nc(C)n(Cc3cn([C@@H]4O[C@H](COC(C)=O)[C@@H](OC(C)=O)[C@H](OC(C)=O)[C@H]4OC(C)=O)nn3)c(=O)c2C1c1ccc(O)c(OCC)c1 (stereo not given in full)	7.94 µM	–
CCOC(=O)C1=C(C)Oc2nc(C)n(Cc3cn([C@@H]4O[C@H](COC(C)=O)[C@@H](OC(C)=O)[C@H](OC(C)=O)[C@H]4OC(C)=O)nn3)c(=O)c2C1c1ccc(N(C)C)cc1 (stereo not given in full)	32 µM	–
CCOC(=O)C1=C(C)Oc2nc(C)n(Cc3cn([C@@H]4O[C@H](COC(C)=O)[C@@H](OC(C)=O)[C@H](OC(C)=O)[C@H]4OC(C)=O)nn3)c(=O)c2C1c1ccc(Cl)cc1Cl (stereo not given in full)	44 µM	–
CCOC(=O)C1=C(C)Oc2nc(C)n(Cc3cn([C@@H]4O[C@H](COC(C)=O)[C@@H](OC(C)=O)[C@H](OC(C)=O)[C@H]4OC(C)=O)nn3)c(=O)c2C1c1ccc([N+](=O)[O-])cc1 (stereo not given in full)	33 µM	–
CCOC(=O)C1=C(C)Oc2nc(C)n(Cc3cn([C@@H]4O[C@H](COC(C)=O)[C@@H](OC(C)=O)[C@H](OC(C)=O)[C@H]4OC(C)=O)nn3)c(=O)c2C1c1cc(OC)c(O)c(OC)c1 (stereo not given in full)	2.22 µM	–
CCOC(=O)C1=C(C)Oc2nc(C)n(Cc3cn([C@@H]4O[C@H](COC(C)=O)[C@@H](OC(C)=O)[C@H](OC(C)=O)[C@H]4OC(C)=O)nn3)c(=O)c2C1c1ccccc1Cl (stereo not given in full)	33.2 µM	–
CCOC(=O)C1=C(C)Oc2nc(C)n(Cc3cn([C@@H]4O[C@H](COC(C)=O)[C@@H](OC(C)=O)[C@H](OC(C)=O)[C@H]4OC(C)=O)nn3)c(=O)c2C1c1ccc(C)cc1 (stereo not given in full)	–	inhibition [2]: inactive; Ki [3]: 2.16 µM; Ratio [4]: 1.63
CCOC(=O)C1=C(C)Oc2nc(C)n(Cc3cn([C@@H]4O[C@H](COC(C)=O)[C@@H](OC(C)=O)[C@H](OC(C)=O)[C@H]4OC(C)=O)nn3)c(=O)c2C1c1ccc(O)cc1 (stereo not given in full)	35.3 µM	–
CCOC(=O)C1=C(C)Oc2nc(C)n(Cc3cn([C@@H]4O[C@H](COC(C)=O)[C@@H](OC(C)=O)[C@H](OC(C)=O)[C@H]4OC(C)=O)nn3)c(=O)c2C1c1cc(OC)cc(OC)c1 (stereo not given in full)	32.5 µM	–
CC(=O)OC[C@H]1O[C@@H](OCc2cn(Cc3ccc4ccccc4n3)nn2)[C@H](OC(C)=O)[C@@H](OC(C)=O)[C@H]1OC(C)=O	–	inhibition at 5 µg/mL [5]: 76%; inhibition at 25 µg/mL [6]: 78%
CCOC(=O)C1=C(C)Oc2nc(C)n(Cc3cn([C@@H]4O[C@H](COC(C)=O)[C@@H](OC(C)=O)[C@H](OC(C)=O)[C@H]4OC(C)=O)nn3)c(=O)c2C1c1ccc(OCC)c(O)c1 (stereo not given in full)	3.53 µM	–
CCOC(=O)C1=C(C)Oc2nc(C)n(Cc3cn([C@@H]4O[C@H](COC(C)=O)[C@@H](OC(C)=O)[C@H](OC(C)=O)[C@H]4OC(C)=O)nn3)c(=O)c2C1c1ccccc1[N+](=O)[O-] (stereo not given in full)	35.1 µM	–
CCOC(=O)C1=C(C)Oc2nc(C)n(Cc3cn([C@@H]4O[C@H](COC(C)=O)[C@@H](OC(C)=O)[C@H](OC(C)=O)[C@H]4OC(C)=O)nn3)c(=O)c2C1c1cccc(O)c1 (stereo not given in full)	35.9 µM	–
CCOC(=O)C1=C(N)Oc2[nH]c(=O)[nH]c(=O)c2C1[C@H](O)[C@@H](O)[C@H](O[C@H]1O[C@H](CO)[C@@H](O)[C@H](O)[C@H]1O)[C@H](O)CO (stereo not given in full)	–	Activity [7]: 5.24 µM
CCOC(=O)C1=C(N)Oc2[nH]c(=O)[nH]c(=O)c2C1c1c(C)nn(-c2ccccc2)c1-n1ccnc1 (stereo not given)	–	IC50 [8]: 0.062 µg/mL (≈ 0.13 µM); inhibition at 100 µg/mL [9]: 92%
CCOC(=O)C1=C(C)Oc2nc(C)n(Cc3cn([C@@H]4O[C@H](COC(C)=O)[C@@H](OC(C)=O)[C@H](OC(C)=O)[C@H]4OC(C)=O)nn3)c(=O)c2C1c1cccc(Cl)c1 (stereo not given in full)	9.52 µM	–
CCOC(=O)C1=C(C)Oc2nc(C)n(Cc3cn([C@@H]4O[C@H](COC(C)=O)[C@@H](OC(C)=O)[C@H](OC(C)=O)[C@H]4OC(C)=O)nn3)c(=O)c2C1c1cccc([N+](=O)[O-])c1 (stereo not given in full)	45 µM	–
CCOC(=O)C1=C(C)Oc2nc(C)n(Cc3cn([C@@H]4O[C@H](COC(C)=O)[C@@H](OC(C)=O)[C@H](OC(C)=O)[C@H]4OC(C)=O)nn3)c(=O)c2C1c1cc(OC)c(O)c([N+](=O)[O-])c1 (stereo not given in full)	1.56 µM	–
CCOC(=O)C1=C(C)Oc2nc(C)n(Cc3cn([C@@H]4O[C@H](COC(C)=O)[C@@H](OC(C)=O)[C@H](OC(C)=O)[C@H]4OC(C)=O)nn3)c(=O)c2C1c1ccccc1 (stereo not given in full)	47 µM	–
